Reference: ChEMBL document CHEMBL1938298, “Synthesis and characterization of [¹²⁵I]2-iodo N-[(S)-{(S)-1-methylpiperidin-2-yl}(phenyl)methyl]3-trifluoromethyl-benzamide as novel imaging probe for glycine transporter 1” (Bioorg Med Chem, 2011)
The source made the active and inactive calls. The calls are words filed in the database; no cut-off is given here.

Columns and labels:
[1] = molecular target: T1, Sodium- and chloride-dependent glycine transporter 1 (Rattus norvegicus) (UniProt P28572); assay: Binding affinity to GlyT1 in rat brain striatum at 0.03 to 0.04 nM preincubated for 20 mins in binding buffer before compound addition measured after 30 mins by autoradiography in presence of 0.01 mM GlyT2 inhibitor ORG25543 relative to control; format: tissue-based; details: tested as the 125I-labelled form
T1 sequence (whole entry): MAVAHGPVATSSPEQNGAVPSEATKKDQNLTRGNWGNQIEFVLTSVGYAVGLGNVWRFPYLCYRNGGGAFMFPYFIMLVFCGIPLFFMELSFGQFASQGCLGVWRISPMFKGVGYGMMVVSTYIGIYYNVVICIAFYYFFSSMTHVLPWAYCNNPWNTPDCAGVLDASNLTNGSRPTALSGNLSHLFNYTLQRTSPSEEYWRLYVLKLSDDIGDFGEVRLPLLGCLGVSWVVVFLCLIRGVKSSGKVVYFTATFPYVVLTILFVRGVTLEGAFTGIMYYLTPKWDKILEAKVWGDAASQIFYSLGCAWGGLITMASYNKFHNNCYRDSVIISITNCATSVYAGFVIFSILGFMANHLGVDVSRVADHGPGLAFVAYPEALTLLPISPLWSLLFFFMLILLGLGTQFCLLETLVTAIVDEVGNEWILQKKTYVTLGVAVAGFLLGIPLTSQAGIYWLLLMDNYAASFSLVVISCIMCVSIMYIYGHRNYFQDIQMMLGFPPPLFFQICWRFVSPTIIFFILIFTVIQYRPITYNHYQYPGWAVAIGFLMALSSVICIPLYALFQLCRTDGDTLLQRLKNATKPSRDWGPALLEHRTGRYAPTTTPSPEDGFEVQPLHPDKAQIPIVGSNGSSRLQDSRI

[2] = molecular target: T1, Sodium- and chloride-dependent glycine transporter 1 (Rattus norvegicus); assay: Binding affinity to GlyT1 in rat brain midbrain at 0.03 to 0.04 nM preincubated for 20 mins in binding buffer before compound addition measured after 30 mins by autoradiography in presence of 0.01 mM GlyT1 inhibitor SSR504734 relative to control; format: tissue-based; details: tested as the 125I-labelled form
Procedure, shortened: (§1)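 Rat brain sagittal sections (20 µm) preincubated 20 min at 25 °C in Tris-HCl buffer pH 7.5 (NaCl, KCl, MgCl2, CaCl2), then 30 min at 25 °C with [125I] tracer (100 kBq, 0.03–0.04 nM) plus competitor (10 µM; glycine 1 or 10 mM). Cold washes, imaging plate 3 days, ROI PSL minus background per mm². % control from ≥triplicate slices, three rats.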

[3] = tested on: Mus musculus; assay: In vivo binding affinity to GlyT1 in ddY mouse brain striatum at 33.3 kBq, iv after 60 mins in presence of SSR504734 2 mg/kg, iv administered 15 mins prior to compound administration relative to control; format: functional, organism-based; design: dose 2 mg/kg; details: tested as the 125I-labelled form
[4] = tested on: Mus musculus; assay: In vivo binding affinity to GlyT1 in ddY mouse brain cortex at 33.3 kBq, iv after 60 mins in presence of SSR504734 2 mg/kg, iv administered 15 mins prior to compound administration relative to control; format: functional, organism-based; design: dose 2 mg/kg; details: tested as the 125I-labelled form
Procedure, shortened: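 Blocking study in male ddY mice (6 weeks, 30–35 g). The blocker (2 mg/kg in 30% DMSO/saline) was injected i.v. 15 min before about 33.3 kBq [125I]tracer i.v.; mice were killed at 30 or 60 min. Brains were divided into cortex, corpus callosum, hippocampus, thalamus, midbrain, medulla and cerebellum, weighed and gamma-counted as % dose/g. Values are mean ± SD, n = 5–6, compared to control by Kruskal–Wallis with Dunn's post-test.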

[5] = molecular target: T1, Sodium- and chloride-dependent glycine transporter 1 (Rattus norvegicus); assay: Binding affinity to GlyT1 in rat brain hippocampus at 0.03 to 0.04 nM preincubated for 20 mins in binding buffer before compound addition measured after 30 mins by autoradiography in presence of GlyT1 inhibitor N-Me-SSR504734 relative to control; format: tissue-based; details: tested as the 125I-labelled form; procedure, shortened: as §1
[6] = molecular target: T1, Sodium- and chloride-dependent glycine transporter 1 (Rattus norvegicus); assay: Binding affinity to GlyT1 in rat brain midbrain at 0.03 to 0.04 nM preincubated for 20 mins in binding buffer before compound addition measured after 30 mins by autoradiography relative to control; format: tissue-based; details: tested as the 125I-labelled form
[7] = molecular target: T1, Sodium- and chloride-dependent glycine transporter 1 (Rattus norvegicus); assay: Binding affinity to GlyT1 in rat brain hippocampus at 0.03 to 0.04 nM preincubated for 20 mins in binding buffer before compound addition measured after 30 mins by autoradiography relative to control; format: tissue-based; details: tested as the 125I-labelled form
Procedure, shortened: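 Rat brain sagittal sections (20 µm), 20 min preincubation at 25 °C in Tris-HCl pH 7.5 binding buffer, then [125I] tracer (100 kBq, 0.03–0.04 nM) for 30 min at 25 °C. Nonspecific binding taken with 10 µM unlabeled ligand. Imaging-plate read-out as (PSL−BG)/mm². Mean ± SD, n = 4–5 from at least three rats; Mann–Whitney U-test.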

[8] = molecular target: T1, Sodium- and chloride-dependent glycine transporter 1 (Rattus norvegicus); assay: Binding affinity to GlyT1 in rat brain striatum at 0.03 to 0.04 nM preincubated for 20 mins in binding buffer before compound addition measured after 30 mins by autoradiography relative to control; format: tissue-based; details: tested as the 125I-labelled form
[9] = molecular target: T1, Sodium- and chloride-dependent glycine transporter 1 (Rattus norvegicus); assay: Binding affinity to GlyT1 in rat brain midbrain at 0.03 to 0.04 nM preincubated for 20 mins in binding buffer before compound addition measured after 30 mins by autoradiography in presence of 0.01 mM NMDA receptor glycine site antagonist L-701,324 relative to control; format: tissue-based; details: tested as the 125I-labelled form
[10] = molecular target: T1, Sodium- and chloride-dependent glycine transporter 1 (Rattus norvegicus); assay: Binding affinity to GlyT1 in rat brain cerebral cortex at 0.03 to 0.04 nM preincubated for 20 mins in binding buffer before compound addition measured after 30 mins by autoradiography in presence of GlyT1 inhibitor N-Me-SSR504734 relative to control; format: tissue-based; details: tested as the 125I-labelled form; procedure, shortened: as §1
[11] = molecular target: T1, Sodium- and chloride-dependent glycine transporter 1 (Rattus norvegicus); assay: Binding affinity to GlyT1 in rat brain cerebral cortex at 0.03 to 0.04 nM preincubated for 20 mins in binding buffer before compound addition measured after 30 mins by autoradiography in presence of 0.01 mM NMDA receptor glycine site antagonist L-701,324 relative to control; format: tissue-based; details: tested as the 125I-labelled form; procedure, shortened: as §1
[12] = tested on: Intestine; assay: Drug uptake in ddY mouse intestine at 11.1 kBq, iv after 30 min by gamma counting; format: ADME, organism-based; details: in vivo, 0.5 h
Procedure, shortened: (§2)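 Male ddY mice (6 weeks, 30–35 g) received about 11.1 kBq [125I]tracer in 0.1 mL i.v. via tail vein. Killed at set times, organs dissected and weighed, radioactivity gamma counted. Reported as % injected dose/g tissue, mean ± SD, n = 5–6.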

[13] = tested on: Spleen; assay: Drug uptake in ddY mouse spleen at 11.1 kBq, iv after 0.5 min by gamma counting; format: ADME, organism-based; details: in vivo
Procedure, shortened: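 Male ddY mice (6 weeks, 30–35 g) were given about 11.1 kBq of [125I]tracer in 0.1 mL i.v. via the tail vein. At each time point the animals were killed and organs dissected, weighed and gamma-counted. Uptake is expressed as % injected dose per gram of tissue, mean ± SD, n = 5–6.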

[14] = tested on: Mus musculus; assay: In vivo binding affinity to GlyT1 in ddY mouse brain medullary region at 33.3 kBq, iv after 60 mins in presence of N-Me-SSR504734 2 mg/kg, iv administered 15 mins prior to compound administration relative to control; format: functional, Medulla of organ
[15] = tested on: Heart; assay: Drug uptake in ddY mouse heart at 11.1 kBq, iv after 0.5 min by gamma counting; format: ADME, organism-based; details: in vivo; procedure, shortened: as §2
[16] = tested on: Heart; assay: Drug uptake in ddY mouse heart at 11.1 kBq, iv after 5 min by gamma counting; format: ADME, organism-based; details: in vivo; procedure, shortened: as §2
[17] = tested on: Heart; assay: Drug uptake in ddY mouse heart at 11.1 kBq, iv after 30 min by gamma counting; format: ADME, organism-based; details: in vivo, 0.5 h; procedure, shortened: as §2

With `CN1CCCC[C@H]1[C@@H](NC(=O)c1cccc(C(F)(F)F)c1I)c1ccccc1` the Activity [1] was 104%, the Activity [2] was 28.9% and the Activity [3] was “inactive”. The Activity [4] was “inactive”, the Activity [5] was 45.8% and the Activity [6] was “Active”. For the same molecule, the Activity [7] was “inactive”, the Activity [8] was “inactive” and the Activity [9] was 81.3%. The Activity [10] was 37.5% and the Activity [11] was 92.5%.

Work on `CN1CCCC[C@H]1[C@@H](NC(=O)c1cccc(C(F)(F)F)c1[125I])c1ccccc1` yielded a Drug uptake [12] of 5.76 % ID/g, a Drug uptake [13] of 0.97 % ID/g and an Activity [14] of 47%. It also gave a Drug uptake [15] of 8.19 % ID/g, a Drug uptake [16] of 5.17 % ID/g and a Drug uptake [17] of 3.95 % ID/g.
